Measured values published in ChEMBL document CHEMBL4689842, “EUbOPEN Chemogenomics Library wave 1” (2021).
Where “and” joins values, the source holds several entries; their conditions need not be identical. Equal entries are not always repeated.

Legend:
Format in all cases: toxicity, cell-based
U2OS = test: Multiplex assay against U2OS; conditions: human, 10 µM, compound concentration 10 uM
Method in brief: (§1)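 Per cents of healthy-nucleus cells form the tubulin, mitochondrial-mass and membrane-permeability phenotype values. Live cells were stained at seeding with Hoechst33342, BioTracker Green Microtubule Cytoskeleton Dye, MitoTracker Red and Annexin V Alexa Fluor 680. After compound addition they were imaged on a CQ1 microscope at 37°C and 5% CO2, and CellPathfinder machine-learning gating split them into Hoechst high-intensity objects or normal cells, normal cells into healthy, pyknosed or fragmented nuclei, and pyknosed cells into mitotic or apoptotic.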

Fibroblast [1] = test: Incucyte cell viability with human fibroblast; conditions: 10 µM, compound concentration 10 uM; also: filed as whole numbers so only -1 and 0 and 1 occur
Fibroblast [2] = test: Multiplex assay against human fibroblast; conditions: 10 µM, compound concentration 10 uM; method in brief: as §1

## Cc1sc2c(c1C)C(c1ccc(Cl)cc1)=N[C@@H](CC(=O)OC(C)(C)C)c1nnc(C)n1-2
U2OS; 12 h, replicate 1
  Population Apoptotic (%): 41% and 34%
  Population Fragmented Nuclei (%): 12%
  Population Healthy Nuclei (%): 67% and 58%
  Population Hoechst High Intensity Objects (%): 5% and 6%
  Population Membrane Permeable-Phenotype (%): 21% and 12%
  Population Mitochondria Different-Phenotype (%): 17% and 22%
  Population Mitotic Cells (%): 58% and 65%
  Population Normal (%): 94% and 93%
  Population Pyknosed Nuclei (%): 19% and 20%
  Population Tubulin-Different-Phenotype (%): 17% and 24%
  Total Cell Count: 1986
U2OS; 12 h, replicate 2
  Population Apoptotic (%): 28% and 14%
  Population Fragmented Nuclei (%): 29% and 21%
  Population Healthy Nuclei (%): 55% and 62%
  Population Hoechst High Intensity Objects (%): 13% and 12%
  Population Membrane Permeable-Phenotype (%): 14%
  Population Mitochondria Different-Phenotype (%): 28% and 33%
  Population Mitotic Cells (%): 71% and 85%
  Population Normal (%): 86% and 87%
  Population Pyknosed Nuclei (%): 15% and 16%
  Population Tubulin-Different-Phenotype (%): 36% and 27%
U2OS; 24 h, replicate 1
  Population Apoptotic (%): 88%
  Population Fragmented Nuclei (%): 16% and 20%
  Population Healthy Nuclei (%): 58%
  Population Hoechst High Intensity Objects (%): 5% and 6%
  Population Membrane Permeable-Phenotype (%): 27% and 23%
  Population Mitochondria Different-Phenotype (%): 19% and 29%
  Population Mitotic Cells (%): 12%
  Population Normal (%): 94% and 93%
  Population Pyknosed Nuclei (%): 24% and 20%
  Population Tubulin-Different-Phenotype (%): 30% and 40%
U2OS; 24 h, replicate 2
  Population Apoptotic (%): 76% and 64%
  Population Fragmented Nuclei (%): 30% and 25%
  Population Healthy Nuclei (%): 53% and 52%
  Population Hoechst High Intensity Objects (%): 11% and 12%
  Population Membrane Permeable-Phenotype (%): 20% and 18%
  Population Mitochondria Different-Phenotype (%): 30% and 23%
  Population Mitotic Cells (%): 23% and 35%
  Population Normal (%): 88%
  Population Pyknosed Nuclei (%): 15% and 22%
  Population Tubulin-Different-Phenotype (%): 52% and 34%
Fibroblast [1]; 0 h, replicate number 2, timepoint 0 hours
  Growth Rate: 0
Fibroblast [1]; 6 h, replicate number 1, timepoint 6 hours
  Growth Rate: 0
Fibroblast [1]; 6 h, replicate number 2, timepoint 6 hours
  Growth Rate: 1
Fibroblast [1]; 12 h, replicate number 1, timepoint 12 hours
  Growth Rate: 0
Fibroblast [1]; 18 h, replicate number 1, timepoint 18 hours
  Growth Rate: 0
Fibroblast [1]; 24 h, replicate number 1, timepoint 24 hours
  Growth Rate: 0
Fibroblast [2]; 12 h, replicate 1
  Population Apoptotic (%): 71% and 88%
  Population Fragmented Nuclei (%): 38% and 43%
  Population Healthy Nuclei (%): 48% and 40%
  Population Hoechst High Intensity Objects (%): 13% and 14%
  Population Membrane Permeable-Phenotype (%): 7% and 4%
  Population Mitochondria Different-Phenotype (%): 0%
  Population Mitotic Cells (%): 28% and 12%
  Population Normal (%): 86% and 85%
  Population Pyknosed Nuclei (%): 13% and 16%
  Population Tubulin-Different-Phenotype (%): 4% and 0%
  Total Cell Count: 368 and 183
Fibroblast [2]; 12 h, replicate 2
  Population Apoptotic (%): 66%
  Population Fragmented Nuclei (%): 55% and 63%
  Population Healthy Nuclei (%): 39% and 31%
  Population Hoechst High Intensity Objects (%): 24% and 25%
  Population Membrane Permeable-Phenotype (%): 10% and 0%
  Population Mitotic Cells (%): 33%
  Population Normal (%): 75%
  Population Pyknosed Nuclei (%): 6% and 4%
  Total Cell Count: 132 and 92
Fibroblast [2]; 24 h, replicate 1
  Population Apoptotic (%): 73%
  Population Fragmented Nuclei (%): 36% and 29%
  Population Healthy Nuclei (%): 47% and 59%
  Population Hoechst High Intensity Objects (%): 12% and 16%
  Population Membrane Permeable-Phenotype (%): 7%
  Population Mitochondria Different-Phenotype (%): 6%
